Values after ≈ are worked out from the molar mass of the structure shown.
B1: Thymidine kinase, cytosolic (Homo sapiens), P04183 (protein)
chain: MSCINLPTVLPGSPSKTRGQIQVILGPMFSGKSTELMRRVRRFQIAQYKCLVIKYAKDTRYSSSFCTHDRNTMEALPACLLRDVAQEALGVAVIGIDEGQFFPDIVEFCEAMANAGKTVIVAALDGTFQRKPFGAILNLVPLAESVVKLTAVCMECFREAAYTKRLGTEKEVEVIGGADKYHSVCRLCYFKKASGQPAGPDNKENCPVPGKPGEAVAARKLFAPQQILQCSPAN

Legend:
Cavia porcellus [1] = species on record: Cavia porcellus; assay: Compound (5%) was evaluated for its effect on (no. of areas = 4)maximum score in HSV-1 cutaneous infection of guinea pig; expressed as maximum score; assay type: functional
Cavia porcellus [2] = species on record: Cavia porcellus; assay: Compound (5%) was evaluated for its effect on (no. of areas = 4)mean peak lesion score in HSV-1 cutaneous infection of guinea pig; expressed as mean peak lesion score; assay type: functional
Cavia porcellus [3] = species on record: Cavia porcellus; assay: Compound (5%) was evaluated for its effect on (no. of areas = 4) mean area under lesion score-day curve in HSV-1 cutaneous infection of guinea pig; expressed as mean area under lesion score-day curve; assay type: functional
Cavia porcellus [4] = species on record: Cavia porcellus; assay: Compound (5%) was evaluated for its effect on (no. of areas = 4) time to start healing in HSV-1 cutaneous infection of guinea pig; expressed as time to start healing; assay type: functional
Mus musculus [5] = assay: Compound was evaluated for its effect of HSV -2 induced mortality in mice measured as survivors/total (%) at the dose of 25 mg/kg per day; 3/9; assay type: functional
Procedure, shortened: (§1)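 Female Swiss mice, 16–18 g, anesthetized and inoculated intracerebrally with 10 LD50 of HSV 2 (G strain), then randomized into groups of 8–12. Dosing was ip, b.i.d. for 5 consecutive days, starting 1 h postinfection. Mortality was followed for 21 days. P values were from the two-tailed Fisher exact test for survivors and the Gehan-Wilcoxon test for mean survival time.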

Mus musculus [6] = assay: Compound was evaluated for its effect of HSV -2 induced mortality in mice measured as survivors/total (%) at the dose of 50 mg/kg per day; 4/10; assay type: functional; procedure, shortened: as §1
Mus musculus [7] = assay: Compound was evaluated for its effect of HSV -2 induced mortality in mice measured as survivors/total (%) at the dose of 100 mg/kg per day; 3/8; assay type: functional; procedure, shortened: as §1
Mus musculus [8] = assay: Compound was evaluated for its effect of HSV -2 induced mortality in mice measured as survivors/total (%) at the dose of 12.5 mg/kg per day; 2/10; assay type: functional; procedure, shortened: as §1
Mus musculus [9] = assay: Compound was evaluated for its effect on HSV -2 induced mortality in mice measured as mean survival time (MST) at the dose of 100 mg/kg per day; assay type: functional; procedure, shortened: as §1
Mus musculus [10] = assay: Compound was evaluated for its effect on HSV -2 induced mortality in mice measured as mean survival time (MST) at the dose of 12.5 mg/kg per day; assay type: functional; procedure, shortened: as §1
Mus musculus [11] = assay: Compound was evaluated for its effect on HSV -2 induced mortality in mice measured as mean survival time (MST) at the dose of 25 mg/kg per day; assay type: functional; procedure, shortened: as §1
Vero [12] = assay: Compound was evaluated for antiviral activity against Herpes simplex virus (HSV) -1 (BW) in Vero cell cultures; assay type: functional; conditions: Chlorocebus sabaeus, read-out: ID50 (the source's name)
Procedure, shortened: (§2)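 Vero cell cultures were infected with HSV-1 strain BWˢ or HSV-2 strain MS. Antiviral activity was read by the dye-uptake method. The 50% inhibitory dose (ID50) was obtained by linear regression.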

Vero [13] = assay: Compound was evaluated for antiviral activity against Herpes simplex virus (HSV) -2 (MS) in Vero cell cultures; assay type: functional; conditions: Chlorocebus sabaeus, read-out: ID50 (the source's name); procedure, shortened: as §2
Mus musculus [14] = assay: Compound was evaluated for its effect on HSV -2 induced mortality in mice measured as mean survival time (MST) at the dose of 50 mg/kg per day; assay type: functional; procedure, shortened: as §1
Mus musculus [15] = assay: Compound was evaluated for its effect ofHSV -2 induced mortality in mice measured as survivors/total (%) at the dose of 100 mg/kg per day; 5/10; assay type: functional; procedure, shortened: as §1
Mus musculus [16] = assay: Compound was evaluated for its effect ofHSV -2 induced mortality in mice measured as survivors/total (%) at the dose of 12.5 mg/kg per day; 2/10; assay type: functional; procedure, shortened: as §1
Mus musculus [17] = assay: Compound was evaluated for its effect ofHSV -2 induced mortality in mice measured as survivors/total (%) at the dose of 25 mg/kg per day; 0/10; assay type: functional; procedure, shortened: as §1
Mus musculus [18] = assay: Compound was evaluated for its effect ofHSV -2 induced mortality in mice measured as survivors/total (%) at the dose of 50 mg/kg per day; 3/10; assay type: functional; procedure, shortened: as §1
Mus musculus [19] = assay: Compound was evaluated for its effect on HSV -2 induced mortality in mice measured as survivors/total (%) at the dose of 200 mg/kg per day; 6/12; assay type: functional; procedure, shortened: as §1
Mus musculus [20] = assay: Compound was evaluated for its effect on HSV -2 induced mortality in mice measured as mean survival time (MST) at the dose of 200 mg/kg per day; assay type: functional; procedure, shortened: as §1
Cavia porcellus [21] = species on record: Cavia porcellus; assay: Compound (5%) was evaluated for its effect on (no. of areas = 3) mean area under lesion score-day curve in HSV-1 cutaneous infection of guinea pig; expressed as mean area under lesion score-day curve; assay type: functional
Cavia porcellus [22] = species on record: Cavia porcellus; assay: Compound (5%) was evaluated for its effect on (no. of areas = 3) time to start healing in HSV-1 cutaneous infection of guinea pig; expressed as time to start healing; assay type: functional
Cavia porcellus [23] = species on record: Cavia porcellus; assay: Compound (5%) was evaluated for its effect on (no. of areas = 3)maximum score in HSV-1 cutaneous infection of guinea pig; expressed as maximum score; assay type: functional
Human alphaherpesvirus 1 = assay: Compound (5%) was evaluated for its effect on (no. of areas = 3)mean peak lesion score in HSV-1 cutaneous infection of guinea pig; expressed as mean peak lesion score; assay type: functional
Cavia porcellus [24] = species on record: Cavia porcellus; assay: Compound (5%) was evaluated for its effect on (no. of areas =3) time to start healing in HSV-1 cutaneous infection of guinea pig; expressed as time to start healing; assay type: functional
Mus musculus [25] = assay: Compound was evaluated for its effect of HSV -2 induced mortality in mice measured as survivors/total (%) at the dose of 25 mg/kg per day; 5/10; assay type: functional; procedure, shortened: as §1
Mus musculus [26] = assay: Compound was evaluated for its effect of HSV -2 induced mortality in mice measured as survivors/total (%) at the dose of 50 mg/kg per day; 5/10; assay type: functional; procedure, shortened: as §1
Mus musculus [27] = assay: Compound was evaluated for its effect of HSV -2 induced mortality in mice measured as survivors/total (%) at the dose of 100 mg/kg per day; 3/10; assay type: functional; procedure, shortened: as §1
Mus musculus [28] = assay: Compound was evaluated for its effect of HSV -2 induced mortality in mice measured as survivors/total (%) at the dose of 200 mg/kg per day; 6/10; assay type: functional; procedure, shortened: as §1
[29] = substrate: Cc1cn([C@@H]2O[C@H](CO)[C@@H](O)[C@@H]2F)c(=O)[nH]c1=O; conditions: Chlorocebus sabaeus; Vero
[30] = substrate: NC1=NC(=O)C2N=CN(COCCO)C2=N1; conditions: Chlorocebus sabaeus; Vero
[31] = substrate: O=c1[nH]c(=O)n([C@@H]2O[C@H](CO)[C@@H](O)[C@@H]2F)cc1I; conditions: Chlorocebus sabaeus; Vero

Molecule | Activity (Cavia porcellus [1]) [days] | Activity (Cavia porcellus [2]) | Activity (Cavia porcellus [3]) | Activity (Cavia porcellus [4]) [days] | Activity (Mus musculus [8]) [%] | MST (Mus musculus [9]) [days] | MST (Mus musculus [10]) [days] | MST (Mus musculus [11]) [days] | IC50 (Vero [12]) [µg/mL] | IC50 (Vero [13]) [µg/mL] | MST (Mus musculus [14]) [days] | MST (Mus musculus [20]) [days] | Activity (Cavia porcellus [21]) | Activity (Cavia porcellus [23]) [days] | also measured
NC1=NC(=O)C2N=CN(COCCO)C2=N1 (stereo not given) | 4 | 2.5 | 15.2 | 6.25 | 2 | 13 | 8 | 10 | 0.7 (≈ 3.11 µM) | 1.1 (≈ 4.88 µM) | 10 | – | – | – | Activity (Mus musculus [5]): 3%; Activity (Mus musculus [6]): 4%; Activity (Mus musculus [7]): 3%
CCc1cn([C@@H]2O[C@H](CO)[C@@H](O)[C@@H]2F)c(=O)[nH]c1=O | 3 | 1.5 | 10 | 6.5 | – | 18 | 8 | 9 | 0.99 (≈ 3.61 µM) | 2.7 (≈ 9.85 µM) | 12 | 19 | – | – | Activity (Mus musculus [15]): 5%; Activity (Mus musculus [16]): 2%; Activity (Mus musculus [17]): 0%; Activity (Mus musculus [18]): 3%; Activity (Mus musculus [19]): 6%
Cc1cn([C@@H]2O[C@H](CO)[C@@H](O)[C@@H]2F)c(=O)[nH]c1=O [5-METHYL-2'-FLUOROARAURACIL] | – | – | – | – | – | – | – | – | 1.3 (≈ 5 µM) | 0.13 (≈ 0.5 µM) | – | – | 2.7 | 2.67 | Activity (Cavia porcellus [22]): 5.33 days; Activity (Human alphaherpesvirus 1): 0.75
O=c1[nH]c(=O)n([C@@H]2O[C@H](CO)[C@@H](O)[C@@H]2F)cc1I [FIALURIDINE] | – | 1 | – | – | 2 | 13 | 10 | 18 | 0.96 (≈ 2.58 µM) | 0.64 (≈ 1.72 µM) | 18 | 21 | 9.6 | 3 | Activity (Cavia porcellus [24]): 4.67 days; Activity (Mus musculus [25]): 5%; Activity (Mus musculus [26]): 5%; Activity (Mus musculus [27]): 3%; Activity (Mus musculus [28]): 6%
B1 | – | – | – | – | – | – | – | – | – | – | – | – | – | – | Ki [29]: 60 µM; Ki [30]: > 4920 µM; Ki [31]: 53 µM

Source: ChEMBL document CHEMBL1123741 (J Med Chem, 1987)
